T cruzi growth-1 – inhibitors of T. cruzi proliferation. T. cruzi beta-gal in NIH3T3, GalScreen luminescence, 90 h. inhibition, % at 8.34 µM. 77,000 compounds, 5.9% hits. AID 624255;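 active means mean inhibition above about 93%, with at least 55% of replicates each passing it, limit read from the data, passing the limit was not always enough; inconclusive means only one of those two conditions holds; inactive means neither condition holds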
IDH1 mut inh – IDH1 R132H (human) inhibition | O75874 | IDH1 R132H reductase, diaphorase/resazurin fluorescence, 60 min | inhibition, % at 10 µM | 70,000 compounds, 0.18% hits | AID 624101; in the data active means inhibition above about 34%; inconclusive means no clear call, values can overlap the other calls; inactive means below about 11%;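 further: 0% = DMSO and 100% = no enzyme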
Target sequence (O75874 whole entry R132H): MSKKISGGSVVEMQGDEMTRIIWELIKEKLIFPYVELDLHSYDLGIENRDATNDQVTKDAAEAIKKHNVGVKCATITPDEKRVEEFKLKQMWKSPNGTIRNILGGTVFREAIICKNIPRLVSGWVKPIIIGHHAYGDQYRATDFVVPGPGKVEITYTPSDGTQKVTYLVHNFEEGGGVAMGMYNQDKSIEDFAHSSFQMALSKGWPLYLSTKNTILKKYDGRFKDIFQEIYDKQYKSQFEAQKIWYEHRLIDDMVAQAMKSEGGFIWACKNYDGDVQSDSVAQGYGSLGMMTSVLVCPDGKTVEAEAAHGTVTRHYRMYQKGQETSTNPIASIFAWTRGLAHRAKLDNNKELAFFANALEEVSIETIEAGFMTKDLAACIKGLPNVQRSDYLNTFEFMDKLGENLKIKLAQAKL
KDM4C inh – blocks human GASC-1 (KDM4C) demethylase activity; inhibition, % at 12.5 µM; Q9H3R0; GST-KDM4C 2-372, H3K9me3 peptide, LANCE TR-FRET; 96,000 compounds, 0.15% hits;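 active means mean replicate inhibition above about 25%, with at least 55% of replicates also reaching it, limit read from the data, passing the limit was not always enough; inconclusive means only one of those two conditions met; inactive means neither condition met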
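Compound: one test concentration per compound; Material: GST-GASC-1 enzyme fragment 2-372; Amount: GASC-1 enzyme at 10 nM final in reaction; Also added: H3K9me3 peptide substrate, Fe(II), 2-oxoglutarate; Technique: LANCE TR-FRET; Times: 30 min demethylation and 1 h detection at room temperature.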
Pf Dd2 inh – inhibitors of Plasmodium falciparum Dd2 growth. P. falciparum Dd2 growth, SYBR Green, 72 h; hits give low values. AID 1159554. activity change, % at 10 µM. 94,000 compounds, 2.3% hits; in the data active means activity change below about -80%; inconclusive means no clear call, values can overlap the other calls
T cruzi growth-2 – inhibitors of T. cruzi proliferation | shares compounds with T cruzi growth-1 | T. cruzi beta-gal in NIH3T3, GalScreen luminescence, 90 h | inhibition, % at 8.35 µM | 5,600 compounds, 72% hits;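 active means mean replicate inhibition above about 95% and at least 55% of replicates individually reaching it, limit read from the data; inconclusive means only one of the two criteria is met; inactive means neither criterion is met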
T cruzi growth-3 – inhibitors of T. cruzi proliferation. shares compounds with T cruzi growth-1. inhibition, % at 2.09 µM. T. cruzi beta-gal in NIH3T3, GalScreen luminescence, 90 h. 5,600 compounds, 21% hits;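 active means mean inhibition above about 95%, with at least 55% of replicates also reaching it, limit read from the data; inconclusive means meets just one of the two conditions; inactive means meets neither condition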;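 further: plate controls were neutral control median for no effect and positive control median for full effect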
3T3 cytotox – NIH/3T3 (mouse) viability loss. shares compounds with T cruzi growth-1. NIH/3T3 viability, CellTiter-Glo ATP luminescence, 90 h. cytotoxicity (signal decrease), % at 8.35 µM. 5,600 compounds, 14% hits. AID 651742;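 active means mean signal decrease across replicates above about 35% based on untreated-well scatter, with enough replicates individually passing, limit read from the data; inconclusive means no rule stated though some were filed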;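 further: 0% = median of neutral control wells and 100% = median of positive control wells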
NIH3T3 tox 2 – NIH/3T3 (mouse) viability loss. shares compounds with T cruzi growth-1. NIH/3T3 viability, CellTiter-Glo ATP luminescence, 90 h. inhibition, % at 24.9 µM. 5,600 compounds, 56% hits;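 active means mean loss of cell viability signal at or above a set limit, and enough replicates individually reaching it; inconclusive means meets only the mean limit or only the replicate share; inactive means meets neither condition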;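 further: 0% = median of neutral control wells and 100% = median of positive control wells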
Active calls of the source: *; ? = inconclusive; . = no result shown. This is a sample that favours compounds with a hit; in the whole collection about 5.9% have one here.

SMILES	T cruzi growth-1	IDH1 mut inh	KDM4C inh	Pf Dd2 inh	T cruzi growth-2	T cruzi growth-3	3T3 cytotox	NIH3T3 tox 2
COc1ccccc1NC(=O)CN(c1cc(Cl)c(Cl)cc1Cl)S(C)(=O)=O	.	1	.	.	.	.	.	.
CCn1c(SCC(=O)Nc2cccc(Cl)c2Cl)nnc1-c1ccc([N+](=O)[O-])cc1	.	0	.	.	.	.	.	.
Cc1cccc(S(=O)(=O)N2CC[C@@H]3[C@@H](CO)Nc4ccc(-c5ccccc5F)cc4[C@@H]32)c1	1	.	-1	17	.	.	.	.
C[C@@H]1CN([C@H](C)CO)C(=O)c2cc(NC(=O)Nc3ccc(C(F)(F)F)cc3)ccc2O[C@@H](C)CCCCO[C@H]1CN(C)Cc1ccc2c(c1)OCO2	?	6	0	-57	?	103*	22	104*
C[C@H](CO)N1C[C@H](C)[C@H](CN(C)Cc2ccncc2)Oc2cc(C3=CCCC3)ccc2S1(=O)=O	108*	.	7	-29	97*	88	21	44*
C[C@@H]1CCCCO[C@H](CN(C)S(=O)(=O)c2ccccc2)[C@H](C)CN([C@@H](C)CO)C(=O)c2cc(NC(=O)Nc3ccc(C(F)(F)F)cc3)ccc2O1	107*	3	1	?	96*	111*	-1	14
CCOC(=O)CNC(=O)c1cc2nc(-c3ccc(Cl)s3)cc(C(F)(F)F)n2n1	.	0	.	.	.	.	.	.
OC[C@@H]1[C@H](c2ccc(C3=CCCCC3)cc2)[C@@H]2CN(CCC(F)(F)F)CCCCN12	?	.	0	-58	96*	105*	70*	106*
Cc1ccc(S(=O)(=O)N(C)C[C@@H]2OCCCC[C@H](C)Oc3ccc(NS(=O)(=O)c4cccs4)cc3C(=O)N([C@H](C)CO)C[C@@H]2C)cc1	119*	-1	1	-68	96*	42	-25	-7
CN1c2ccc(-c3ccc(C#N)cc3)cc2[C@@H]2[C@@H](CCN2C(=O)CC2CC2)[C@H]1CO	104*	.	-1	-8	106*	85	4	41*
COC(=O)C1=CO[C@@H](O[C@@H]2O[C@H](CO)[C@@H](O)[C@H](O)[C@H]2O)[C@@H]2[C@@](C)(O)[C@@H](OC(=O)/C=C/c3ccc(OC)c(O)c3)C[C@]12O	.	-1	.	.	.	.	.	.
COc1ccc(S(=O)(=O)N2C[C@@H](O)COC[C@H]3O[C@H](CC(=O)N[C@@H]4CCN(Cc5ccccc5)C4)CC[C@@H]32)cc1	83	.	-3	.	.	.	.	.
C[C@@H]1CN([C@@H](C)CO)C(=O)c2cccc(NC(=O)CCCCCC(=O)Nc3ccccc3N)c2O[C@H]1CN(C)S(=O)(=O)c1ccc(Cl)cc1	95*	.	0	-73	91	57	-40	-12
COc1ccc(S(=O)(=O)N(C)C[C@@H]2Oc3cc(C4=CCCC4)ccc3S(=O)(=O)N([C@@H](C)CO)C[C@@H]2C)cc1	109*	-1	1	-61	104*	88	27	39*
Cc1ccc(S(=O)(=O)N(C)C[C@H]2Oc3ccc(NC(=O)c4ccncc4)cc3C(=O)N([C@H](C)CO)C[C@H]2C)cc1	-17	-3	1	23	.	.	.	.
CCCC#Cc1ccc([C@@H]2[C@H](C#N)N(C(=O)C3CCCC3)[C@H]2CO)cc1	99*	.	3	-54	98*	106*	26	78*
O=C(Nc1ccccc1[N+](=O)[O-])c1cccc(S(=O)(=O)Nc2ccc(I)cc2)c1	.	0	.	.	.	.	.	.
C[C@@H]1CCCCO[C@H](CN(C)CC2CCCCC2)[C@H](C)CN([C@@H](C)CO)C(=O)c2cc(NS(C)(=O)=O)ccc2O1	-42	2	1	.	.	.	.	.
CCCC#Cc1ccc([C@H]2[C@H](CO)N3CCCCN(C(=O)NC4CCCC4)C[C@@H]23)cc1	?	.	1	-36	86	?	48*	105*
O=C(CN1CCOCC1)N1CCCCN2[C@@H](CO)[C@H](c3ccc(C#Cc4ccccc4F)cc3)[C@@H]2C1	107*	.	1	-18	112*	80	42*	102*
COc1ccc(C2(CNC(=O)CC#N)CCCC2)cc1OC	.	-1	.	.	.	.	.	.
CC(=O)N1[C@@H]2c3ccc(C4=CCCC4)c(=O)n3C[C@H]1[C@H](CO)[C@H]2C(=O)N[C@H](C)c1ccccc1	101*	.	1	3	-16	8	12	4
C[C@H]1CN([C@@H](C)CO)C(=O)c2cccc(N(C)C)c2O[C@@H]1CN(C)C(=O)Nc1cccc2ccccc12	16	2	2	2	.	.	.	.
COc1ccc(S(=O)(=O)Nc2ccc3c(c2)C(=O)N([C@@H](C)CO)C[C@H](C)[C@H](CN(C)CC2CCCCC2)OCCCC[C@@H](C)O3)cc1	38	.	1	-36	.	.	.	.
CCOc1ccccc1CNc1nc2nc(C)c(Cl)c(C)n2n1	.	0	.	.	.	.	.	.
SMILES	T cruzi growth-1	IDH1 mut inh	KDM4C inh	Pf Dd2 inh	T cruzi growth-2	T cruzi growth-3	3T3 cytotox	NIH3T3 tox 2
COc1ccc(-c2nnc(SCC(=O)Nc3ccc(Br)cc3C(C)C)o2)cc1	.	0	.	.	.	.	.	.
COc1ccc(NC(=O)Nc2ccc3c(c2)C(=O)N([C@@H](C)CO)C[C@@H](C)[C@@H](CN(C)Cc2ccc(C(F)(F)F)cc2)OCCCC[C@H](C)O3)cc1	75	0	0	-76	.	.	.	.
CC(C)C#Cc1ccc2c(c1)O[C@@H](CN(C)C(=O)c1ccncc1)[C@@H](C)CN([C@H](C)CO)S2(=O)=O	107*	2	-1	-11	102*	?	27	42*
N#C[C@H]1[C@@H](c2ccc(C#CCC3CCCC3)cc2)[C@@H](CO)N1C(=O)c1ccccn1	97*	0	-1	?	102*	112*	-25	93*
O=C(c1ccccc1F)N1CC[C@@H]2[C@H](CO)Nc3ccc(-c4ccccc4)cc3[C@@H]21	81	.	-1	26	.	.	.	.
Cc1c(NC(=O)C(C)Oc2ccc(Cl)cc2Cl)cccc1-c1nc2ccccc2o1 (stereo not given)	.	-1	.	.	.	.	.	.
CCn1c(SCC(=O)Nc2ccc(F)cc2)nnc1-c1ccc(Cl)cc1Cl	.	0	.	.	.	.	.	.
C[C@H]1CCCCO[C@@H](CN(C)S(=O)(=O)c2ccccc2)[C@@H](C)CN([C@@H](C)CO)C(=O)c2cc(NC(=O)Nc3ccccc3)ccc2O1	84	-1	-1	-66	.	.	.	.
CCCC#Cc1ccc([C@H]2[C@@H](C#N)N(C(=O)CN3CCOCC3)[C@@H]2CO)cc1	105*	.	1	9	98*	52	-12	4
Cc1cc(C(=O)Nc2cccc3c2O[C@H](CN(C)C)[C@@H](C)CN([C@H](C)CO)C3=O)n(C)n1	13	.	0	15	.	.	.	.
CN(C)C(=O)c1ccc(-c2ccc3c(c2)[C@H]2[C@H](CCN2S(=O)(=O)c2ccccc2)[C@H](CO)N3)cc1	29	.	0	-34	.	.	.	.
C[C@@H]1CN([C@@H](C)CO)C(=O)c2c(c3ccccc3n2C)-c2ccccc2CO[C@H]1CN(C)C(=O)Nc1ccc2c(c1)OCO2	105*	.	1	-82*	85	33	13	15

Bioassay records deposited in PubChem BioAssay by Broad Institute.
